# Test results from ChEMBL document CHEMBL3526063, “Metabolism and pharmacokinetics of JM6 in mice: JM6 is not a prodrug for Ro-61-8048” (Drug Metab Dispos, 2012).
# How the values were obtained:
# [1] = biological target: Kynurenine 3-monooxygenase (Mus musculus, UniProt Q91WN4); experiment: Inhibition of C57BL/6J mouse KMO assessed as 3-hydroxykynurenine formation preincubated for 5 mins using 100 uM kynurenine as substrate by LC-MS/MS analysis
# Summary of the method: (§1)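 Liver mitochondrial KMO preparation (mouse C57 BL/6J, rat Wistar, human) at 0.3 mg protein/mL in 100 mM potassium phosphate pH 7.4 with 200 µM NADPH, 0.4 U/mL G6PDH, 3 mM glucose 6-phosphate. Compound pre-incubated 5 min at 25°C, then 100 µM kynurenine added; 40 min (rodent) or 60 min (human). Stopped with TCA; 3-hydroxykynurenine by LC-MS/MS. IC50 from 8-point 3-fold dilutions (top 3 or 30 µM), triplicates, n≥2 runs.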
# [2] = biological target: Kynurenine 3-monooxygenase (Rattus norvegicus, UniProt O88867); experiment: Inhibition of Wistar rat KMO assessed as 3-hydroxykynurenine formation preincubated for 5 mins using 100 uM kynurenine as substrate by LC-MS/MS analysis; summary of the method: as §1
# Chain of Kynurenine 3-monooxygenase (Rattus norvegicus, UniProt O88867) (O88867 whole entry): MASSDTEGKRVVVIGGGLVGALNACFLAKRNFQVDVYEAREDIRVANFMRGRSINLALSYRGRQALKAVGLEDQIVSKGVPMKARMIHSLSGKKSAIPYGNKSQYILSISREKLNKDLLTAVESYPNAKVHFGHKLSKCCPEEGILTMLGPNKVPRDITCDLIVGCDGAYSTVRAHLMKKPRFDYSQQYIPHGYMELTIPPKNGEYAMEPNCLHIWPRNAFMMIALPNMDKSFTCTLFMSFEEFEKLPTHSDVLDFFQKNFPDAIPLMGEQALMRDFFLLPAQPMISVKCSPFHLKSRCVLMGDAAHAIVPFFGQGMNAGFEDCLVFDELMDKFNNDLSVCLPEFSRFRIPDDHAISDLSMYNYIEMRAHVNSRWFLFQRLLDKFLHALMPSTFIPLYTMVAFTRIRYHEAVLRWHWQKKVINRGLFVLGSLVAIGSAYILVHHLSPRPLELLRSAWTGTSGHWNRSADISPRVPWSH
# [3] = biological target: Kynurenine 3-monooxygenase (Homo sapiens, UniProt O15229); experiment: Inhibition of human KMO assessed as 3-hydroxykynurenine formation preincubated for 5 mins using 100 uM kynurenine as substrate by LC-MS/MS analysis; summary of the method: as §1
# Chain of Kynurenine 3-monooxygenase (Homo sapiens, UniProt O15229) (O15229 whole entry): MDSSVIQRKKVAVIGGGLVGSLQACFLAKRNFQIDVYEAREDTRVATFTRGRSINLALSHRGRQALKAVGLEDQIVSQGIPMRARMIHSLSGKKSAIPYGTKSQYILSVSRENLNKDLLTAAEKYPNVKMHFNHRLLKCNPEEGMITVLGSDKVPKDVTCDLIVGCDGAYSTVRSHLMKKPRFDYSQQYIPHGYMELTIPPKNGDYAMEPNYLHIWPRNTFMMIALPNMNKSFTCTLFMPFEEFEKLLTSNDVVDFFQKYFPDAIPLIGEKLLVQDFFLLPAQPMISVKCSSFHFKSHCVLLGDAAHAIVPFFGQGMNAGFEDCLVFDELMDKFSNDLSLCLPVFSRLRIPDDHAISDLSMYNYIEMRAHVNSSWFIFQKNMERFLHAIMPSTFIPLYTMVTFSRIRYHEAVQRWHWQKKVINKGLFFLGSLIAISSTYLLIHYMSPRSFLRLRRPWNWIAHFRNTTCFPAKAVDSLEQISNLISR
# Chain of Kynurenine 3-monooxygenase (Mus musculus, UniProt Q91WN4) (Q91WN4 whole entry): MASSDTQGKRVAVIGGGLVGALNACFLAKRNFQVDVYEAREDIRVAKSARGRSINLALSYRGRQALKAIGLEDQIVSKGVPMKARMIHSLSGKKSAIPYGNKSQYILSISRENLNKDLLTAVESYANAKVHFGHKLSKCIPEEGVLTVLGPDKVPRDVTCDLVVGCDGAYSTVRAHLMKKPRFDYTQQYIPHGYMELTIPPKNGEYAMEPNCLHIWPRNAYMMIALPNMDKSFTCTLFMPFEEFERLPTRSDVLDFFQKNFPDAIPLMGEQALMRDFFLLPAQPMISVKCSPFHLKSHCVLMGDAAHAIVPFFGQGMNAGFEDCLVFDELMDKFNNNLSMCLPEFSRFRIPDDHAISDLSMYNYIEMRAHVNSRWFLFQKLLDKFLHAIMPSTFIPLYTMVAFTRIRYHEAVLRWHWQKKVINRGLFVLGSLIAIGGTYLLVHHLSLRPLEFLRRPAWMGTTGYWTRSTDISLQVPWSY
IC50 [1],IC50 [2],IC50 [3],SMILES
22 µM,11 µM,39 µM,COc1ccc(S(=O)(=O)Nc2nc(-c3cccc([N+](=O)[O-])c3)c(CO)s2)cc1OC
27 µM,10 µM,17 µM,COc1ccc(S(=O)(=O)Nc2nc(-c3cccc([N+](=O)[O-])c3)c(CN)s2)cc1OC
